Nine compounds from ChEMBL document CHEMBL3091314, “Synthesis, cytotoxic evaluation and molecular docking study of 2-alkylthio-4-(2,3,4-trimethoxyphenyl)-5-aryl-thiazoles as tubulin polymerization inhibitors” (Bioorg Med Chem, 2013) can be followed below.

pIC50: −log10 of the molar value. Activity calls are given as the source filed them. No cut-off for these calls is given here.

Usually pIC50 stands for the IC50 on a negative log10 scale, so that one unit is a factor of ten.

Series [1] relates to NIH3T3. Briefly: Cytotoxicity against mouse NIH/3T3 cells after 48 hrs by MTT assay. In kind it is cell-based. The following applies: NIH3T3, 48 h. Put shortly: (§1)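 Cells grown in RPMI-1640 with 10% heat-inactivated FBS, penicillin and streptomycin, seeded at 8000–10,000 viable cells/well and left 48 h to attach. Exposed to 0.001–100 µM compound (DMSO final <0.1%) for 24 or 48 h depending on cell line. MTT (5 mg/ml in PBS) added for 4 h at 37 °C, formazan dissolved in DMSO, absorbance read at 550 nm against 690 nm. Triplicates; IC50 by nonlinear regression, mean ± SD.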
(Formazan colour is commonly taken as a measure of viable cells.)

A further series deals with HT-29. The experiment in a line: Cytotoxicity against human HT-29 cells after 48 hrs by MTT assay. In kind it is functional, cell-based. The following applies: HT-29, 48 h. The method, boiled down:
as §1

Another series concerns AGS. Briefly: Cytotoxicity against human AGS cells after 48 hrs by MTT assay. In kind it is functional, cell-based. The method, boiled down: as §1
In the next series the test system is MCF7. The experiment in a line: Cytotoxicity against human MCF7 cells after 48 hrs by MTT assay. It counts as functional, cell-based. The following applies: MCF7, 48 h. The method, boiled down:
as §1

The test system of series [2] is NIH3T3. Briefly: Cell cycle arrest in mouse NIH/3T3 cells assessed as accumulation at S phase at 25 uM after 24 hrs using propidium iodide staining by flow cytometric analysis (reference value: 24.39%). In kind it is cell-based. As to conditions: nih3t3, 24 h. The method, boiled down: (§2)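 NIH-3T3 cells treated with 25 or 50 µM for 24 h. Collected by centrifugation, fixed in 75% ethanol at 4 °C for 0.5 h, then resuspended in PBS with 0.1% Triton X-100, 10 µg/mL propidium iodide and 100 µg/mL RNase A at 37 °C for 0.5 h. DNA content read on a FACSCalibur flow cytometer. CA-4 (0.05 µM) served as positive control.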
(In general: Flow cytometry measures light scatter and fluorescence of single cells or particles in a stream.)

Series [3] concerns NIH3T3. The experiment in a line: Cell cycle arrest in mouse NIH/3T3 cells assessed as accumulation at G2/M phase at 25 uM after 24 hrs using propidium iodide staining by flow cytometric analysis (reference value: 35.70%). In kind it is cell-based. As to conditions: nih3t3, 24 h. The method, boiled down: as §2
Series [4] relates to NIH3T3. Briefly: Cell cycle arrest in mouse NIH/3T3 cells assessed as accumulation at G2/M phase at 50 uM after 24 hrs using propidium iodide staining by flow cytometric analysis (reference value: 35.70%). In kind it is cell-based. The following applies: nih3t3, 24 h. The method, boiled down:
as §2

The species entered for a further series is Ovis aries. The experiment in a line: Inhibition of sheep brain tubulin polymerization at 10 uM after 15 mins. The method, boiled down: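 Purified tubulin (12 µM) preincubated 15 min with compound at 10 µM final in PEM buffer (100 mM PIPES pH 6.9, 1 mM MgSO4, 1 mM EGTA), then cooled to 0 °C. GTP added to 1 mM final; assembly started by warming from 0 to 37 °C and followed by absorbance at 350 nm. Duplicate experiments; CA-4 as positive control.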

For series [5], the system named is NIH3T3. Briefly: Cell cycle arrest in mouse NIH/3T3 cells assessed as accumulation at G0/G1 phase at 25 uM after 24 hrs using propidium iodide staining by flow cytometric analysis (reference value: 39.91%). As to conditions: nih3t3, 24 h. In kind it is cell-based. The method, boiled down:
as §2

Series [6] relates to NIH3T3. The experiment in a line: Cell cycle arrest in mouse NIH/3T3 cells assessed as accumulation at S phase at 50 uM after 24 hrs using propidium iodide staining by flow cytometric analysis (reference value: 24.39%). In kind it is cell-based. The following applies: nih3t3, 24 h. Put shortly:
as §2

The subject of series [7] is NIH3T3. Briefly: Cell cycle arrest in mouse NIH/3T3 cells assessed as accumulation at G0/G1 phase at 50 uM after 24 hrs using propidium iodide staining by flow cytometric analysis (reference value: 39.91%). It counts as cell-based. The following applies: nih3t3, 24 h. The method, boiled down: as §2

Regarding `COc1ccc(-c2nc(SC)sc2-c2ccccc2)c(OC)c1OC`, the values for the pIC50 in the series with NIH3T3 [1], in the series on HT-29 and in the series with AGS were 4.66, 4.11 and 4.57, respectively.

As to `COc1ccc(-c2nc(SCc3ccccc3)sc2-c2ccc(Cl)cc2)c(OC)c1OC`, the pIC50 with MCF7 was 4.90; in the series on NIH3T3 [1] it was 4.69; in the series with HT-29 it was 5.05; in the series with AGS, 4.80. In addition, the Activity in the series on NIH3T3 [2] amounted to 28.12%; in the series with NIH3T3 [3] it was 37.64%; in the series with NIH3T3 [4], 57.41%; with NIH3T3 [5], 34.24%; in the series with NIH3T3 [6], 26.67%; in the series on NIH3T3 [7], 15.92%. Moreover, the “tubulin polymerization inhibition (active/inactive)” value in the series listed under Ovis aries was “Active”.

Consider `COc1ccc(-c2nc(SCc3ccccc3)sc2-c2ccccc2)c(OC)c1OC`, for which the negative logarithm of the IC50 (pIC50) with MCF7 is 4.56; in the series with NIH3T3 [1] it was 4.25; in the series with HT-29, 4.34; in the series with AGS, 4.41.

In the case of `COc1ccc(-c2nc(SC)sc2-c2ccc(F)cc2)c(OC)c1OC`, the figures for the negative-log IC50 (pIC50) with NIH3T3 [1], in the series on HT-29 and in the series on AGS were 4.38, 4.10 and 4.01, respectively.

`COc1ccc(-c2nc(SCc3ccccc3)sc2-c2ccc([N+](=O)[O-])cc2)c(OC)c1OC`: the pIC50 in the series on MCF7 was 4.96; in the series on NIH3T3 [1], 4.79; in the series on HT-29, 4.47; in the series with AGS it was 4.86. Besides, the “tubulin polymerization inhibition (active/inactive)” value in the series listed under Ovis aries was “Active”.

On to `COc1ccc(-c2nc(SCc3ccccc3)sc2-c2ccc(F)cc2)c(OC)c1OC`, for which the pIC50 is 4.73 in the series on MCF7, 4.38 in the series with NIH3T3 [1], 4.73 in the series with HT-29 and 4.74 in the series on AGS. In addition, in the series listed under Ovis aries, the “tubulin polymerization inhibition (active/inactive)” value was “Active”.

On to `COc1ccc(-c2nc(SC)sc2-c2ccc([N+](=O)[O-])cc2)c(OC)c1OC`, for which the negative-log IC50 (pIC50) with NIH3T3 [1] is < 4.00; with HT-29 it was 4.34; with AGS, < 4.00.

As to `COc1ccc(-c2nc(SC)sc2-c2ccc(Cl)cc2)c(OC)c1OC`, the negative-log IC50 (pIC50) in the series with NIH3T3 [1] is 4.02; in the series with HT-29, < 4.00; in the series with AGS, < 4.00.

`COc1ccc(/C=C\c2cc(OC)c(OC)c(OC)c2)cc1O` [COMBRETASTATIN A4]: the negative logarithm of the IC50 (pIC50) was 6.17 in the series on MCF7, 7.01 in the series on NIH3T3 [1], 5.80 in the series on HT-29 and 7.19 in the series with AGS. The “tubulin polymerization inhibition (active/inactive)” value in the series filed under Ovis aries was “Active”.
